Experimental data published in ChEMBL document CHEMBL1143286, “Discovery of pentacyclic compounds as potent inhibitors of hepatitis C virus NS5B RNA polymerase” (Bioorg Med Chem Lett, 2009).

Legend:
[1] = Inhibition of HCV BK NS5B polymerase deltaC21 mutant; assay type: single protein, NS5B polymerase (HCV isolate BK)
Method in brief: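 Purified NS5B enzyme (BK strain, C-terminal 21-residue truncation) assayed for polymerase activity on heterogeneous template RNA, following a modified version of a previously published procedure.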

Hepatitis C virus [2] = test: Antiviral activity against HCV assessed as inhibition of viral subgenomic RNA replication in human HuH7 cells by replicon assay in presence of 10% fetal calf serum; assay type: functional, organism-based, Hepacivirus hominis; conditions: Huh-7
Hepatitis C virus [3] = test: Antiviral activity against HCV assessed as inhibition of viral subgenomic RNA replication in human HuH7 cells by replicon assay in presence of 50% normal human serum; assay type: functional, organism-based, Hepacivirus hominis, Huh-7
Hepatitis C virus [4] = test: Ratio of EC50 for HCV RNA replication in human HuH7 cells in presence of 50% normal human serum to EC50 for HCV RNA replication in human HuH7 cells in presence of 10% fetal calf serum; assay type: functional, Hepacivirus hominis, Huh-7
Plasma = test: Protein binding in human plasma; assay type: ADME, cell-free

Q: Which results are given for `COc1ccc2c(c1)[C@H]1[C@@H](CCN1C(=O)OCCN(C)C)Cn1c-2c(C2CCCCC2)c2ccc(C(=O)O)cc21`?
A: IC50 [1]: 21 nM; EC50 (Hepatitis C virus [2]): 180 nM; EC50 (Hepatitis C virus [3]; Hepatitis C virus, Huh-7): 225 nM

Q: What does the source list for `CN(C)[C@H]1C[C@H]2Cn3c(c(C4CCCCC4)c4ccc(C(=O)O)cc43)-c3ccccc3[C@H]2C1`?
A: IC50 [1]: 30 nM; EC50 (Hepatitis C virus [2]): 130 nM; EC50 (Hepatitis C virus [3]; Hepatitis C virus, Huh-7): 890 nM; Ratio EC50 (Hepatitis C virus [4]): 7

Q: With `COc1ccc2c(c1)[C@H]1[C@@H](CCN1C(=O)CN(C)C)Cn1c-2c(C2CCCCC2)c2ccc(C(=O)O)cc21` as the compound, how does the IC50 [1] read?
A: 23 nM

Q: What about the EC50 (Hepatitis C virus [2]) of the same compound?
A: 32 nM

Q: And the EC50 (Hepatitis C virus [3]; Hepatitis C virus, Huh-7)?
A: 110 nM

Q: For `CN(C)C(=O)Cn1c(-c2ccccc2)c(C2CCCCC2)c2ccc(C(=O)O)cc21`, which IC50 [1] is on record?
A: 430 nM

Q: What about the EC50 (Hepatitis C virus [2]) of the same compound?
A: 1540 nM

Q: What about the EC50 (Hepatitis C virus [3]; Hepatitis C virus, Huh-7) of the same compound?
A: 9850 nM

Q: What does the source list for `COc1ccc2c(c1)[C@H]1[C@@H](CCN1CCN(C)C)Cn1c-2c(C2CCCCC2)c2ccc(C(=O)O)cc21` (stereo in doubt; 11)?
A: IC50 [1]: 4 nM; EC50 (Hepatitis C virus [3]; huh-7): 49 nM

Q: What does the source list for `CN(C)C(=O)CN1CC[C@H]2Cn3c(c(C4CCCCC4)c4ccc(C(=O)O)cc43)-c3ccccc3[C@@H]21`?
A: IC50 [1]: 17 nM; EC50 (Hepatitis C virus [2]): 78 nM; EC50 (Hepatitis C virus [3]; Hepatitis C virus, Huh-7): 96 nM

Q: With `COc1ccc2c(c1)[C@@H]1[C@@H](CCN1CCN(C)C)Cn1c-2c(C2CCCCC2)c2ccc(C(=O)O)cc21` as the compound, how does the IC50 [1] read?
A: 21 nM

Q: And the EC50 (Hepatitis C virus [2])?
A: 150 nM

Q: What about the EC50 (Hepatitis C virus [3]; Hepatitis C virus, Huh-7) of the same compound?
A: 270 nM

Q: With `CN(C)CCN1CCn2c(c(C3CCCCC3)c3ccc(C(=O)O)cc32)-c2ccccc2C1` as the compound, how does the IC50 [1] read?
A: 27 nM

Q: What about the EC50 (Hepatitis C virus [2]) of the same compound?
A: 140 nM

Q: What about the EC50 (Hepatitis C virus [3]; Hepatitis C virus, Huh-7) of the same compound?
A: 850 nM

Q: With `COc1ccc2c(c1)[C@H]1[C@@H](CCN1CCN(C)C)Cn1c-2c(C2CCCCC2)c2ccc(C(=O)O)cc21` (stereo in doubt; 8b) as the compound, how does the IC50 [1] read?
A: 8 nM

Q: And the EC50 (Hepatitis C virus [2])?
A: 25 nM

Q: And the EC50 (Hepatitis C virus [3]; Hepatitis C virus, Huh-7)?
A: 63 nM

Q: What about the “Ratio EC50” value (Hepatitis C virus [4]) of the same compound?
A: 2.5

Q: For `CN1CC[C@H]2Cn3c(c(C4CCCCC4)c4ccc(C(=O)O)cc43)-c3ccccc3[C@H]21`, which IC50 [1] is on record?
A: 140 nM

Q: What about the EC50 (Hepatitis C virus [2]) of the same compound?
A: 770 nM

Q: And the EC50 (Hepatitis C virus [3]; Hepatitis C virus, Huh-7)?
A: 2540 nM

Q: What about the “Ratio EC50” value (Hepatitis C virus [4]) of the same compound?
A: 3

Q: What does the source list for `CN(C)CCCN1CC[C@H]2Cn3c(c(C4CCCCC4)c4ccc(C(=O)O)cc43)-c3ccccc3[C@@H]21`?
A: IC50 [1]: 24 nM; EC50 (Hepatitis C virus [2]): 58 nM; EC50 (Hepatitis C virus [3]; Hepatitis C virus, Huh-7): 80 nM

Q: For `O=C(O)c1ccc2c(C3CCCCC3)c3n(c2c1)C[C@@H]1CCN(CCN2CCCCC2)[C@H]1c1ccccc1-3`, which IC50 [1] is on record?
A: 11 nM

Q: And the EC50 (Hepatitis C virus [2])?
A: 40 nM

Q: And the EC50 (Hepatitis C virus [3]; Hepatitis C virus, Huh-7)?
A: 220 nM

Q: And the Activity (Plasma)?
A: 92%

Q: With `COc1ccc2c(c1)[C@@H]1[C@H](CCN1CCN(C)C)Cn1c-2c(C2CCCCC2)c2ccc(C(=O)O)cc21` as the compound, how does the IC50 [1] read?
A: 312 nM

Q: And the EC50 (Hepatitis C virus [2])?
A: > 1000 nM

Q: And the EC50 (Hepatitis C virus [3]; Hepatitis C virus, Huh-7)?
A: > 1000 nM

Q: What does the source list for `CN(C)CCN1CC[C@H]2Cn3c(c(C4CCCCC4)c4ccc(C(=O)O)cc43)-c3ccccc3[C@@H]21`?
A: IC50 [1]: 20 nM; EC50 (Hepatitis C virus [2]): 32 nM; EC50 (Hepatitis C virus [3]; Hepatitis C virus, Huh-7): 98 nM; Activity (Plasma): 91.5%

Q: Which results are given for `CN1CC[C@H]2Cn3c(c(C4CCCCC4)c4ccc(C(=O)O)cc43)-c3ccccc3[C@@H]21`?
A: IC50 [1]: 40 nM; EC50 (Hepatitis C virus [2]): 830 nM; EC50 (Hepatitis C virus [3]; Hepatitis C virus, Huh-7): 700 nM; Ratio EC50 (Hepatitis C virus [4]): 1

Q: For `CN1CC[C@@H]2c3ccccc3-c3c(C4CCCCC4)c4ccc(C(=O)O)cc4n3C[C@@H]21`, which IC50 [1] is on record?
A: 20 nM

Q: What about the EC50 (Hepatitis C virus [2]) of the same compound?
A: 1200 nM

Q: And the EC50 (Hepatitis C virus [3]; Hepatitis C virus, Huh-7)?
A: 3800 nM

Q: What about the “Ratio EC50” value (Hepatitis C virus [4]) of the same compound?
A: 3

Q: For `CN(C)CCN1CCn2c(c(C3CCCCC3)c3ccc(C(=O)O)cc32)-c2ccccc21`, which IC50 [1] is on record?
A: 28 nM

Q: What about the EC50 (Hepatitis C virus [2]) of the same compound?
A: 130 nM

Q: And the EC50 (Hepatitis C virus [3]; Hepatitis C virus, Huh-7)?
A: 360 nM

Q: With `CN(C)CCN1CC[C@H]2Cn3c(c(C4CCCCC4)c4ccc(C(=O)O)cc43)-c3ccccc3[C@H]21` as the compound, how does the IC50 [1] read?
A: 30 nM

Q: What about the EC50 (Hepatitis C virus [2]) of the same compound?
A: 260 nM

Q: And the EC50 (Hepatitis C virus [3]; Hepatitis C virus, Huh-7)?
A: 620 nM

Q: For `CN(C)CC(=O)N1CC[C@H]2Cn3c(c(C4CCCCC4)c4ccc(C(=O)O)cc43)-c3ccccc3[C@@H]21`, which IC50 [1] is on record?
A: 31 nM

Q: And the EC50 (Hepatitis C virus [2])?
A: 170 nM

Q: And the EC50 (Hepatitis C virus [3]; Hepatitis C virus, Huh-7)?
A: 210 nM

Q: What does the source list for `O=C(O)c1ccc2c(C3CCCCC3)c3n(c2c1)C[C@@H]1CCN(CCCN2CCCCC2)[C@@H]1c1ccccc1-3`?
A: IC50 [1]: 11 nM; EC50 (Hepatitis C virus [2]): 53 nM; EC50 (Hepatitis C virus [3]; Hepatitis C virus, Huh-7): 110 nM

Q: Which IC50 [1] does the source give for `CN(C)CCNC(=O)N1CC[C@H]2Cn3c(c(C4CCCCC4)c4ccc(C(=O)O)cc43)-c3ccccc3[C@@H]21` here?
A: 24 nM

Q: And the EC50 (Hepatitis C virus [2])?
A: 630 nM

Q: And the EC50 (Hepatitis C virus [3]; Hepatitis C virus, Huh-7)?
A: 480 nM
